Source: PubChem (Johns Hopkins Ion Channel Center)
TRPC6 activator: activates the mouse TRPC6 cation channel; Q61143; HEK293-TRPC6 membrane potential dye fluorescence; hits give high values; B-score at 10 µM; 310,000 tested, 0.13% active;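 active = B-score of the integrated fluorescence ratio above library mean plus 3 SD, and starting fluorescence ratio within library mean plus 5 SD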;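 note: higher score means more depolarization so channel activation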
TRPC4 agonist: opens the mouse TRPC4 cation channel; B-score at 10 µM; 310,000 tested, 0.49% active; HEK293 TRPC4beta/mu-opioid, Fluo4 calcium fluorescence; hits give high values;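 active = B-score above 5 SD of library B-scores, and initial fluorescence ratio not above library mean plus 5 SD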;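 note: positive B-score marks a calcium rise read as TRPC4 activation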
Target sequence (Q9QUQ5 whole entry, looked up): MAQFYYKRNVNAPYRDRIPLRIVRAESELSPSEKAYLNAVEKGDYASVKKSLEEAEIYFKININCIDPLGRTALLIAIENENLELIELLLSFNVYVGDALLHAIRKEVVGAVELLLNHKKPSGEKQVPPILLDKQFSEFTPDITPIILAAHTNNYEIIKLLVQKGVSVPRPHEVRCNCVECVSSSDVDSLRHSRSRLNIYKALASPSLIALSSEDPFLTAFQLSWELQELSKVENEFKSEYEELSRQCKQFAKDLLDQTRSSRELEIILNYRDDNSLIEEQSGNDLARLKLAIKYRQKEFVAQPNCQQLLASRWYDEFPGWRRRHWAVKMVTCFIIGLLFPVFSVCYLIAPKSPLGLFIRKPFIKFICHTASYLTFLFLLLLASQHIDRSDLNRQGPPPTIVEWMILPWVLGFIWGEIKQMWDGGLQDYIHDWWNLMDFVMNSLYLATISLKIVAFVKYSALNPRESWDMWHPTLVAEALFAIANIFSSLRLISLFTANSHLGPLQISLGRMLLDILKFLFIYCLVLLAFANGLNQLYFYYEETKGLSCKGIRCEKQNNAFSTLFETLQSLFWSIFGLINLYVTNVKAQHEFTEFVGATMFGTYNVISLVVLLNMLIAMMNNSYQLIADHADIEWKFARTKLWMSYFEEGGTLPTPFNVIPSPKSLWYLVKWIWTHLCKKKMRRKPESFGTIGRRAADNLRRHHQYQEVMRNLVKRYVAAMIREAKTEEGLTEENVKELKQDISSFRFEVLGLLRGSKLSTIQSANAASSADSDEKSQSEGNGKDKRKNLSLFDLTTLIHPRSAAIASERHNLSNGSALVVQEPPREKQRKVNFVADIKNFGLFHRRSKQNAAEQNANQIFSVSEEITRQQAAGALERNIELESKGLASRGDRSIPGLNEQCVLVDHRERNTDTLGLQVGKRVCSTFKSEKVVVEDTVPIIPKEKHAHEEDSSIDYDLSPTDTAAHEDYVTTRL
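System – HEK293 cells stably co-expressing mouse TRPC4beta and mu-opioid receptor · Signal – Fluo4 calcium-sensitive dye fluorescence, kinetic, 1 Hz baseline · Benchmarks – buffer (low) and maximal DAMGO (high) · Read-out – B score of integrated fluorescence ratio per well · Incubation – dye loading 45 min room temperature, 110 s kinetic read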
TRPC4 potent: allosteric potentiators of mouse TRPC4 channel. 310,000 tested, 0.42% active. AID 2227. HEK293 TRPC4beta/mu-opioid, DAMGO EC20, Fluo-4 Ca2+ flux; hits give high values. B-score at 10 µM;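 active = B-score of calcium response area above 5 SD of library B-scores, with initial fluorescence ratio within 5 SD of library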;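 note: B-score of integrated fluorescence ratio over time as area under calcium response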
TRPC4 block: blocks the mouse TRPC4 cation channel. HEK293 TRPC4beta/mu-opioid, DAMGO-evoked Fluo4 calcium flux; hits give low values. B-score at 10 µM. 300,000 tested, 0.39% active;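 active = B-score over 3 SD under the library average, no early fluorescence shift, positive overall ratio signal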
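Assay system: Stable TRPC4beta/mu-opioid receptor HEK293 cells | Reagent: DAMGO in two steps, submaximal then maximal | Compound dosing: Single concentration per test compound | Signal: Fluo4 Ca2+ flux fluorescence | Evaluation: Per-well B score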
TRPC6 inhibitor: blocks the mouse TRPC6 cation channel. Q61143. HEK293-TRPC6, membrane potential dye, ACh-evoked depolarization; hits give low values. B-score at 10 µM. 310,000 tested, 1.1% active. AID 2553;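 active = B-score under library mean minus 3 SD, initial fluorescence not abnormally high, positive integrated signal ratio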;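 note: B-score derived from integrated fluorescence ratio over the kinetic read; more negative B-score means stronger inhibition of depolarization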
TRPC4 sel inh 2: mouse TRPC4 off-target activity of TRPC6 inhibitors, second screen | inhibition, % at 10 µM | HEK293 TRPC4/MOR, membrane potential dye fluorescence; channel activated by saturating DAMGO dose | shares compounds with TRPC6 inhibitor | 920 tested, 42% active;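 active = compounds whose fluorescence signal differed from control wells by over 3 SD, either direction, in both duplicate plates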
TRPC4 spec: selectivity of TRPC6 inhibitors: effect on mouse TRPC4; shares compounds with TRPC6 inhibitor; HEK293 TRPC4/mu-opioid, membrane potential fluorescence; activity change, negative = inhibition, % at 10 µM; 920 tested, 61% active; AID 2777;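 active = rise or fall in signal beyond 3 SD of buffer-only wells in both replicate plates, either sign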;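 note: integrated kinetic ratio of fluorescence range over baseline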
HEK293 MPD ctr 2-1: parental HEK293 nonspecific activity of TRPC6 inhibitors, second screen; parental HEK293 membrane potential dye fluorescence; maximal acetylcholine challenge after compound addition; shares compounds with TRPC6 inhibitor; AID 2779; signal change vs control, % at 10 µM; 920 tested, 31% active;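 active = membrane potential signal moving either way by over 3 SD of the maximum-effect control, in both duplicate plates, meaning non-specific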
HEK293 MPD ctr-1: checks TRPC6 inhibitor effects in parental HEK293 cells. AID 2780. 920 tested, 60% active. shares compounds with TRPC6 inhibitor. parental HEK293 membrane potential dye fluorescence. membrane potential signal change, % at 10 µM;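 active = membrane potential signal shifting up or down by more than 3 SD of buffer-only wells, on both duplicate plates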
HEK293 MPD ctr-2: counter-screen for TRPC6 modulators: effect in parental HEK293 cells; shares compounds with TRPC6 inhibitor; membrane potential dye fluorescence; membrane potential signal change, % at 10 µM; 2,400 tested, 51% active; AID 488924;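 active = membrane potential signal moves up or down beyond 5 SD from buffer-only wells, on both duplicate plates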
HEK293 MPD ctr 2-2: parental HEK293 nonspecific activity of TRPC6 modulators, second screen | 2,400 tested, 14% active | membrane potential dye fluorescence; after compound, maximal acetylcholine stimulation | shares compounds with TRPC6 inhibitor | inhibition, % at 10 µM;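 active = membrane potential signal drops by more than 5 SD from the mean control signal, in both duplicate plates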;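 note: plate controls were acetylcholine ECmax control wells for no effect and buffer only wells for full effect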
TRPC4/MOR mod: selectivity of TRPC6 modulators against mouse TRPC4; 2,400 tested, 69% active; shares compounds with TRPC6 inhibitor; HEK293 TRPC4/mu-opioid, membrane potential fluorescence; percent change from control (negative = decrease, positive = increase), % at 10 µM;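 active = membrane potential signal moved up or down beyond 5 SD of buffer control wells, in both duplicate plates, actives on both sides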;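 note: plate controls were assay buffer wells for no effect and DAMGO maximal-effect wells for full effect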
TRPC4/MOR inh 2: mouse TRPC4 off-target activity of TRPC6 modulators, second screen. AID 488928. shares compounds with TRPC6 inhibitor. HEK293 TRPC4/mu-opioid, membrane potential dye fluorescence; stimulated with maximal-effect DAMGO. inhibition, % at 10 µM. 2,400 tested, 55% active;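 active = drop in membrane potential signal beyond 5 SD of the control wells in both duplicate plates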;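 note: TRPC4 counter screen for TRPC6 hits run under conditions tuned for TRPC6 not TRPC4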
TRPC6 block conf: confirmation of mouse TRPC6 inhibitors. shares compounds with TRPC6 inhibitor. AID 488960. inhibition, % at 10 µM. 3,300 tested, 43% active. HEK293-TRPC6, membrane potential dye, ACh-evoked depolarization;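 active = fluorescence ratio falls more than 5 SD below the full-stimulation control mean, in both duplicate runs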;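 note: integrated fluorescence ratio of peak minus minimum over baseline after agonist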
TRPC6 act conf: confirmation of mouse TRPC6 activators; shares compounds with TRPC6 inhibitor; HEK293-TRPC6 membrane potential dye fluorescence, FDSS; activation, % at 10 µM; 2,800 tested, 11% active; AID 488961;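 active = ratio signal rise beyond 5 SD above unstimulated control wells' mean, seen in both duplicate runs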;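 note: plate controls were buffer EC0 wells for no effect and acetylcholine ECmax response for full effect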
The depositor's hits bear a star; i = inactive; · = not tested or not shown; ! = not active in a repeat. Sampled rows, rich in hits. Any-hit rate of the full collection: about 2.3%.

SMILES	TRPC6 activator	TRPC4 agonist	TRPC4 potent	TRPC4 block	TRPC6 inhibitor	HEK293 MPD ctr-2	HEK293 MPD ctr 2-2	TRPC4/MOR mod	TRPC4/MOR inh 2	TRPC6 block conf	TRPC6 act conf	others
CSc1ccccc1NC(=O)c1noc(C)c1[N+](=O)[O-]	i	i	i	i	i	·	·	·	·	·	·
N=c1c(C(=O)NCc2ccco2)cc2c(=O)n3ccccc3nc2n1Cc1ccccc1	i	i	i	i	-7.09*	i	i	-39.5%*	45.5%*	i	i
NCCc1nnc(SCc2c(Cl)cccc2Cl)o1	i	i	i	i	i	·	·	·	·	·	·
c1ccc(-c2cnnc(N3CCCCC3)n2)cc1	i	i	i	i	-6.94*	·	·	·	·	71.7%*	·	TRPC4 sel inh 2=i;TRPC4 spec=0.7%*;HEK293 MPD ctr 2-1=i;HEK293 MPD ctr-1=i
OCC1(CCc2ccccc2)CCN(Cc2c(F)ccc(F)c2F)CC1	i	i	i	i	i	·	·	·	·	·	·
CC1CCCN(Cc2c(O)ccc3c(=O)c(-c4nc5ccccc5s4)c(N)oc23)C1 (stereo not drawn)	i	i	i	i	-5.83*	i	i	i	48.0%*	i	i
N=c1c(C(=O)NCc2ccco2)cc2c(=O)n3ccccc3nc2n1C1CCCC1	i	i	i	i	-5.3*	-71.5%*	i	-32.5%*	37.0%*	45.5%*	i
C[N+]1(CC#CC(O)(c2ccccc2)c2ccccc2)CCCC1	i	i	i	i	-7.34*	·	·	·	·	91.0%*	i	TRPC4 sel inh 2=i;TRPC4 spec=i;HEK293 MPD ctr 2-1=-27.0%*;HEK293 MPD ctr-1=i
CC1CCCC(C)N1C(=O)CSc1ncccn1 (stereo not drawn)	i	i	i	i	i	·	·	·	·	·	·
CCCCn1c(N)c(N(CCC(C)C)C(=O)C2CC(=O)N(c3ccc(OC)cc3OC)C2)c(=O)[nH]c1=O (stereo not drawn)	i	i	i	i	i	·	·	·	·	·	·
CC(OC(=O)CCN1C(=O)c2cccc([N+](=O)[O-])c2C1=O)C(=O)Nc1cc(Cl)cc(Cl)c1 (stereo not drawn)	i	i	i	i	i	·	·	·	·	·	·
CCOc1ccccc1Nc1cc(C)nc2ccc(C)cc12	i	i	i	i	-7.7*	·	·	·	·	61.5%*	i	TRPC4 sel inh 2=46.5%*;TRPC4 spec=-12.6%*;HEK293 MPD ctr 2-1=i;HEK293 MPD ctr-1=-209.0%*
COc1ccc(C(=O)NNC(=S)NC(=O)c2ccc(Br)o2)cc1OC	i	i	i	i	i	·	·	·	·	·	·
CC(N)C12CC3CC(CC(C3)C1)C2 (stereo not drawn)	i	i	i	i	-5.39*!	i	i	i	29.5%*	i	i
